According to ChEMBL document CHEMBL4680175, “Sulfonamide-based ring-fused analogues for CAN508 as novel carbonic anhydrase inhibitors endowed with antitumor activity: Design, synthesis, and in vitro biological evaluation” (Eur J Med Chem, 2020):
Active and inactive are the calls of the source. The rule behind the calls is not given here.

Assays:
Carbonic anhydrase 9 = Carbonic anhydrase 9 (Homo sapiens, UniProt Q16790); experiment: Inhibition of recombinant human carbonic anhydrase 9 preincubated with enzyme for 15 mins by phenol red dye based stopped flow CO2 hydrase assay
Hs-578T = experiment: Antitumor activity against human HS 578T cells assessed as cell growth inhibition at 10 uM incubated for 48 hrs by sulforhodamine B assay; assay type: functional; conditions: read-out: GI
Summary of the method: (§1)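 NCI Drug Evaluation Branch protocol: primary single-dose screen at 10 μM across a 57-line human cancer panel. Drug exposure is 48 h. Cell growth and viability are read by sulforhodamine B assay. Data are given as a mean graph of percent growth of treated cells and reported as percentage growth inhibition (GI%).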

SF-539 = experiment: Antitumor activity against human SF539 cells assessed as cell growth inhibition at 10 uM incubated for 48 hrs by sulforhodamine B assay; assay type: functional; conditions: read-out: GI; summary of the method: as §1
U-251 = experiment: Antitumor activity against human U251 cells assessed as cell growth inhibition at 10 uM incubated for 48 hrs by sulforhodamine B assay; assay type: functional; conditions: read-out: GI
Summary of the method: (§2)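 NCI one-dose screen: 57-cell-line panel exposed at 10 μM for 48 h, Drug Evaluation Branch protocol. Growth and viability read by sulforhodamine B; data given as percent growth inhibition from the mean-graph of percent growth of treated cells.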

HOP-92 = experiment: Antitumor activity against human HOP92 cells assessed as cell growth inhibition at 10 uM incubated for 48 hrs by sulforhodamine B assay; assay type: functional; conditions: read-out: GI; summary of the method: as §1
KM12 = experiment: Antitumor activity against human KM12 cells assessed as cell growth inhibition at 10 uM incubated for 48 hrs by sulforhodamine B assay; assay type: functional; conditions: read-out: GI; summary of the method: as §1
IGROV-1 = experiment: Antitumor activity against human IGROV1 cells assessed as cell growth inhibition at 10 uM incubated for 48 hrs by sulforhodamine B assay; assay type: functional; conditions: read-out: GI; summary of the method: as §1
NCI-H322M = experiment: Antitumor activity against human NCI-H322M cells assessed as cell growth inhibition at 10 uM incubated for 48 hrs by sulforhodamine B assay; assay type: functional; conditions: read-out: GI; summary of the method: as §1
MDA-MB-435 = experiment: Antitumor activity against human MDA-MB-435 cells assessed as cell growth inhibition at 10 uM incubated for 48 hrs by sulforhodamine B assay; assay type: functional; conditions: read-out: GI; summary of the method: as §1
DU-145 = experiment: Antitumor activity against human DU-145 cells assessed as cell growth inhibition at 10 uM incubated for 48 hrs by sulforhodamine B assay; assay type: functional; conditions: read-out: GI; summary of the method: as §1
RPMI-8226 = experiment: Antitumor activity against human RPMI8226 cells assessed as cell growth inhibition at 10 uM incubated for 48 hrs by sulforhodamine B assay; assay type: functional; conditions: read-out: GI; summary of the method: as §1
SK-MEL-5 = experiment: Antitumor activity against human SK-MEL-5 cells assessed as cell growth inhibition at 10 uM incubated for 48 hrs by sulforhodamine B assay; assay type: functional; conditions: read-out: GI; summary of the method: as §1
SF-268 = experiment: Antitumor activity against human SF268 cells assessed as cell growth inhibition at 10 uM incubated for 48 hrs by sulforhodamine B assay; assay type: functional; conditions: read-out: GI; summary of the method: as §1
T47D = experiment: Antitumor activity against human T-47D cells assessed as cell growth inhibition at 10 uM incubated for 48 hrs by sulforhodamine B assay; assay type: functional; conditions: read-out: GI; summary of the method: as §2
SK-OV-3 = experiment: Antitumor activity against human SK-OV-3 cells assessed as cell growth inhibition at 10 uM incubated for 48 hrs by sulforhodamine B assay; assay type: functional; conditions: read-out: GI; summary of the method: as §1
HCT-116 = experiment: Antitumor activity against human HCT116 cells assessed as cell growth inhibition at 10 uM incubated for 48 hrs by sulforhodamine B assay; assay type: functional; conditions: read-out: GI; summary of the method: as §1
SN12C = experiment: Antitumor activity against human SN12C cells assessed as cell growth inhibition at 10 uM incubated for 48 hrs by sulforhodamine B assay; assay type: functional; conditions: read-out: GI; summary of the method: as §1
UACC-62 = experiment: Antitumor activity against human UACC-62 cells assessed as cell growth inhibition at 10 uM incubated for 48 hrs by sulforhodamine B assay; assay type: functional; conditions: read-out: GI; summary of the method: as §2
HCT-15 = experiment: Antitumor activity against human HCT15 cells assessed as cell growth inhibition at 10 uM incubated for 48 hrs by sulforhodamine B assay; assay type: functional; conditions: read-out: GI; summary of the method: as §1
ACHN = experiment: Antitumor activity against human ACHN cells assessed as cell growth inhibition at 10 uM incubated for 48 hrs by sulforhodamine B assay; assay type: functional; conditions: read-out: GI; summary of the method: as §1
Malme-3M = experiment: Antitumor activity against human MALME-3M cells assessed as cell growth inhibition at 10 uM incubated for 48 hrs by sulforhodamine B assay; assay type: functional; conditions: read-out: GI; summary of the method: as §1
CDK9/cyclin T1 = CDK9/cyclin T1 (Homo sapiens, UniProt P50750); experiment: Inhibition of human full-length N-terminal GST/His6-tagged CDK9 (1 to 372 residues)/His6-tagged Cyclin-T1 (1 to 726 residues) expressed in sf9 cells using (YSPTSPS)2KK peptide as substrate in presence of [gamma33P]ATP
CDK9/cyclin T1, sequence (O60563 whole entry, the tested form may be a part): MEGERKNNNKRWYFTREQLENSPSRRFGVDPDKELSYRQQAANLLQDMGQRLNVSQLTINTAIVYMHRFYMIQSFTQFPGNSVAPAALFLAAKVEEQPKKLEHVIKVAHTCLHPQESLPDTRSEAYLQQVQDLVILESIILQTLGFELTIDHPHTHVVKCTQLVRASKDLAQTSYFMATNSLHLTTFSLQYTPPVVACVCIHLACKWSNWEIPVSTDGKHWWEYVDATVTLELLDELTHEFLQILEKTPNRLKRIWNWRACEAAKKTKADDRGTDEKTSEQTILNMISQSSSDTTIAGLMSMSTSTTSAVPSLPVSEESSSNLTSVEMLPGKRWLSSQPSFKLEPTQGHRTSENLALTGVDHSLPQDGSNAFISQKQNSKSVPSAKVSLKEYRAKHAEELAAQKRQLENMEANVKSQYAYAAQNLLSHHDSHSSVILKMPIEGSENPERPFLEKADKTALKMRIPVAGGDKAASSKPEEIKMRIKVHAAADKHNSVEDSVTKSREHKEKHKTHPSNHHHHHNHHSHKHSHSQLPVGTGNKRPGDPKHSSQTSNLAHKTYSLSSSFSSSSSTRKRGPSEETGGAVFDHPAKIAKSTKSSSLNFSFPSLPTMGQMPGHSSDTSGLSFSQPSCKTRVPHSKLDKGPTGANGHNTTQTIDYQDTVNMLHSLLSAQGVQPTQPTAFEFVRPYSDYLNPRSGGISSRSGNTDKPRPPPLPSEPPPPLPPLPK
CDK9/cyclin T1, sequence (P50750 whole entry, the tested form may be a part): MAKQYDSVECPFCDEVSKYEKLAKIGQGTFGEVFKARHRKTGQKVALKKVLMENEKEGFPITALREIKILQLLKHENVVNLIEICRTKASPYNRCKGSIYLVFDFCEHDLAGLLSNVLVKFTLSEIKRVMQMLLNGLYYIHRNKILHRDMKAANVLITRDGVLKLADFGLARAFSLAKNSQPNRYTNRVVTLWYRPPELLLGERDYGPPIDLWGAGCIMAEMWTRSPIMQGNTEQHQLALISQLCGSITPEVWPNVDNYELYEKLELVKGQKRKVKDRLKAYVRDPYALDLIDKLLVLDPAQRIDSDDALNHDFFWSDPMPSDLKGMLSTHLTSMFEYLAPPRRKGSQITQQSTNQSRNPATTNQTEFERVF

786-0 = experiment: Antitumor activity against human 786-0 cells assessed as cell growth inhibition at 10 uM incubated for 48 hrs by sulforhodamine B assay; assay type: functional; conditions: read-out: GI; summary of the method: as §1
OVCAR-8 = experiment: Antitumor activity against human OVCAR-8 cells assessed as cell growth inhibition at 10 uM incubated for 48 hrs by sulforhodamine B assay; assay type: functional; conditions: read-out: GI; summary of the method: as §1
MDA-MB-231 = experiment: Antitumor activity against human MDA-MB-231/ATCC cells assessed as cell growth inhibition at 10 uM incubated for 48 hrs by sulforhodamine B assay; assay type: functional; conditions: read-out: GI; summary of the method: as §1
Carbonic anhydrase 12 = Carbonic anhydrase 12 (Homo sapiens, UniProt O43570); experiment: Inhibition of recombinant human carbonic anhydrase 12 preincubated with enzyme for 15 mins by phenol red dye based stopped flow CO2 hydrase assay
Carbonic anhydrase 12, sequence (O43570 whole entry): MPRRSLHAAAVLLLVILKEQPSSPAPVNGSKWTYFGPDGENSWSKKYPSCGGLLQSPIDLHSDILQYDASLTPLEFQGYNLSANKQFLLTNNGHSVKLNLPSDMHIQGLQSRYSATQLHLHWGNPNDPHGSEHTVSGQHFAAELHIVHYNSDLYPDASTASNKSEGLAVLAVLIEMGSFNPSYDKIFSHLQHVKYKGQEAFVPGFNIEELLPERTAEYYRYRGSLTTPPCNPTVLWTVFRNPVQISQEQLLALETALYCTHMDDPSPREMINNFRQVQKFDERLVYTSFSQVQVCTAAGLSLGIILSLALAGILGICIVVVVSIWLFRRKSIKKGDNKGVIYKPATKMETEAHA

LOX IMVI = experiment: Antitumor activity against human LOX IMVI cells assessed as cell growth inhibition at 10 uM incubated for 48 hrs by sulforhodamine B assay; assay type: functional; conditions: read-out: GI; summary of the method: as §1
SK-MEL-2 = experiment: Antitumor activity against human SK-MEL-2 cells assessed as cell growth inhibition at 10 uM incubated for 48 hrs by sulforhodamine B assay; assay type: functional; conditions: read-out: GI; summary of the method: as §1
SR = experiment: Antitumor activity against human SR cells assessed as cell growth inhibition at 10 uM incubated for 48 hrs by sulforhodamine B assay; assay type: functional; conditions: read-out: GI; summary of the method: as §2
NCI-H522 = experiment: Antitumor activity against human NCI-H522 cells assessed as cell growth inhibition at 10 uM incubated for 48 hrs by sulforhodamine B assay; assay type: functional; conditions: read-out: GI; summary of the method: as §1
NCI/ADR-RES = experiment: Antitumor activity against human NCI/ADR-RES cells assessed as cell growth inhibition at 10 uM incubated for 48 hrs by sulforhodamine B assay; assay type: functional, cell-based; summary of the method: as §1
OVCAR-3 = experiment: Antitumor activity against human OVCAR-3 cells assessed as cell growth inhibition at 10 uM incubated for 48 hrs by sulforhodamine B assay; assay type: functional; conditions: read-out: GI; summary of the method: as §1
M14 = experiment: Antitumor activity against human M14 cells assessed as cell growth inhibition at 10 uM incubated for 48 hrs by sulforhodamine B assay; assay type: functional; conditions: read-out: GI; summary of the method: as §1
[1] = target: Cyclin-dependent kinase 2/cyclin E1 (Homo sapiens, UniProt P24941); experiment: Inhibition of CDK2/cyclin E (unknown origin) expressed in baculovirus infected Sf21 insect cells using histone H1 as substrate in presence of [gamma33P]ATP
Carbonic anhydrase 1 = Carbonic anhydrase 1 (Homo sapiens, UniProt P00915); experiment: Inhibition of recombinant human carbonic anhydrase 1 preincubated with enzyme for 15 mins by phenol red dye based stopped flow CO2 hydrase assay
Carbonic anhydrase 1, sequence (P00915 whole entry): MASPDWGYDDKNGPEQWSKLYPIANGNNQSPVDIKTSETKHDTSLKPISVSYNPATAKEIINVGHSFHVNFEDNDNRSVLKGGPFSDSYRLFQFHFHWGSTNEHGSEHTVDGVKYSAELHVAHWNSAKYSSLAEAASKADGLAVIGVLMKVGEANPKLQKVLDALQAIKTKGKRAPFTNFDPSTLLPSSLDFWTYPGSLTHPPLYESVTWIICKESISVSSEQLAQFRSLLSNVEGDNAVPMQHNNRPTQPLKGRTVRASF

RXF 393 = experiment: Antitumor activity against human RXF 393 cells assessed as cell growth inhibition at 10 uM incubated for 48 hrs by sulforhodamine B assay; assay type: functional; conditions: read-out: GI; summary of the method: as §1
UO-31 = experiment: Antitumor activity against human UO-31 cells assessed as cell growth inhibition at 10 uM incubated for 48 hrs by sulforhodamine B assay; assay type: functional; conditions: read-out: GI; summary of the method: as §2
SW-620 = experiment: Antitumor activity against human SW620 cells assessed as cell growth inhibition at 10 uM incubated for 48 hrs by sulforhodamine B assay; assay type: functional; conditions: read-out: GI; summary of the method: as §2
A498 = experiment: Antitumor activity against human A498 cells assessed as cell growth inhibition at 10 uM incubated for 48 hrs by sulforhodamine B assay; assay type: functional; conditions: read-out: GI; summary of the method: as §1
BT-549 = experiment: Antitumor activity against human BT-549 cells assessed as cell growth inhibition at 10 uM incubated for 48 hrs by sulforhodamine B assay; assay type: functional; conditions: read-out: GI; summary of the method: as §1
SNB-75 = experiment: Antitumor activity against human SNB-75 cells assessed as cell growth inhibition at 10 uM incubated for 48 hrs by sulforhodamine B assay; assay type: functional; conditions: read-out: GI; summary of the method: as §2
NCI-H460 = experiment: Antitumor activity against human NCI-H460 cells assessed as cell growth inhibition at 10 uM incubated for 48 hrs by sulforhodamine B assay; assay type: functional; conditions: read-out: GI; summary of the method: as §1
CAKI-1 = experiment: Antitumor activity against human CAKI-1 cells assessed as cell growth inhibition at 10 uM incubated for 48 hrs by sulforhodamine B assay; assay type: functional; conditions: read-out: GI; summary of the method: as §1
Carbonic anhydrase 2 = Carbonic anhydrase 2 (Homo sapiens, UniProt P00918); experiment: Inhibition of recombinant human carbonic anhydrase 2 preincubated with enzyme for 15 mins by phenol red dye based stopped flow CO2 hydrase assay
CCRF-CEM = experiment: Antitumor activity against human CCRF-CEM cells assessed as cell growth inhibition at 10 uM incubated for 48 hrs by sulforhodamine B assay; assay type: functional; conditions: read-out: GI; summary of the method: as §1

Nc1nn2cc(-c3ccc(F)cc3)[nH]c2c1/N=N/c1ccc(S(N)(=O)=O)cc1
Ki (Carbonic anhydrase 9): 28.4 nM
inhibition of growth at 10 µM (Hs-578T): 33%
inhibition of growth at 10 µM (SF-539): 27%
inhibition of growth at 10 µM (U-251): 24%
inhibition of growth at 10 µM (HOP-92): 25%
inhibition of growth at 10 µM (KM12): 27%
inhibition of growth at 10 µM (IGROV-1): 38%
inhibition of growth at 10 µM (NCI-H322M): 58%
inhibition of growth at 10 µM (MDA-MB-435): 22%
inhibition of growth at 10 µM (DU-145): 30%
inhibition of growth at 10 µM (RPMI-8226): 27%
inhibition of growth at 10 µM (SK-MEL-5): 23%
inhibition of growth at 10 µM (SF-268): 23%
inhibition of growth at 10 µM (T47D): 22%
inhibition of growth at 10 µM (SK-OV-3): 26%
inhibition of growth at 10 µM (HCT-116): 37%
inhibition of growth at 10 µM (SN12C): 31%
inhibition of growth at 10 µM (UACC-62): 29%
inhibition of growth at 10 µM (HCT-15): 40%
inhibition of growth at 10 µM (ACHN): 48%
inhibition of growth at 10 µM (Malme-3M): 42%
IC50 (CDK9/cyclin T1): > 12500 nM
inhibition of growth at 10 µM (786-0): 32%
inhibition of growth at 10 µM (OVCAR-8): 21%
inhibition of growth at 10 µM (MDA-MB-231): 25%
Ki (Carbonic anhydrase 12): 18.6 nM
inhibition of growth at 10 µM (LOX IMVI): 36%
inhibition of growth at 10 µM (SK-MEL-2): 30%
inhibition of growth at 10 µM (SR): 33%
inhibition of growth at 10 µM (NCI-H522): 45%
Activity (NCI/ADR-RES): inactive
inhibition of growth at 10 µM (OVCAR-3): 21%
inhibition of growth at 10 µM (M14): 35%
IC50 [1]: > 12500 nM
Ki (Carbonic anhydrase 1): 769 nM
inhibition of growth at 10 µM (RXF 393): 40%
inhibition of growth at 10 µM (UO-31): 42%
inhibition of growth at 10 µM (SW-620): 23%
inhibition of growth at 10 µM (A498): 60%
inhibition of growth at 10 µM (BT-549): 26%
inhibition of growth at 10 µM (SNB-75): 44%
inhibition of growth at 10 µM (NCI-H460): 41%
inhibition of growth at 10 µM (CAKI-1): 53%
Ki (Carbonic anhydrase 2): 33.8 nM
inhibition of growth at 10 µM (CCRF-CEM): 33%
